Screening results: PubChem, The Scripps Research Institute Molecular Screening Center
In the library only some 3% were active in any assay of this set; here they are far more common.
HTR1E agonist: activates the human 5-HT1E serotonin receptor; hit rate 0.69% among 65,000; CHO 5-HT1E Ga15 NFAT-bla reporter, FRET; 0% DMSO wells, 100% control agonist wells; AID 574; activation, % at 6 µM;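 active = activation above a set limit, the screen-wide mean activation plus 3 SD, cut at about 8.5% in these data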
Target sequence (P28566 whole entry, looked up): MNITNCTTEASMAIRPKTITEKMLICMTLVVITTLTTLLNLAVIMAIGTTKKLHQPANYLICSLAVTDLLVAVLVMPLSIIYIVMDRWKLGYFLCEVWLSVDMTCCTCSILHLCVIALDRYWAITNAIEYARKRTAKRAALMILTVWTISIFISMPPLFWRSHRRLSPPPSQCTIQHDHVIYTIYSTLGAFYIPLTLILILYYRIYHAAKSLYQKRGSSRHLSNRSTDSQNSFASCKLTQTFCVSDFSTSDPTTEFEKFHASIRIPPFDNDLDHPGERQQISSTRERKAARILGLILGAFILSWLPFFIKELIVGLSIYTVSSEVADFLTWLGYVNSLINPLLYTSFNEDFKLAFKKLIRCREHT
5HT1a antag: 5-HT1a (human) receptor antagonism | inhibition, % at 10 µM | hit rate 0.68% among 62,000 | CHO 5-HT1a Ga15 NFAT-bla reporter, antagonist mode;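 active = inhibition above the mean of all tested compounds plus 3 SD, cut at about 43% in these data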;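 also: receptor stimulated by 5-CT agonist at 100 nM near EC80; beta-lactamase reporter measured by ratiometric fluorescence of a cleavable substrate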
5HT1a ag: 5-HT1a (human) receptor agonism. CHO 5-HT1a Ga15 NFAT-bla reporter, FRET ratio; 0% basal, 100% maximal reference agonist. activation, % at 10 µM. hit rate 0.56% among 65,000;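 active = activation above the screen-wide mean activation plus 3 SD, cut at about 19% in these data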
S1P3 agonist: S1P3 (human) receptor agonism | Q99500 | S1P3 NFAT-BLA reporter cells, FRET ratio; relative to 1 µM S1P, basal subtracted | activation, % at 4.5 µM | hit rate 0.1% among 60,000;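 active = activation above the screen-wide mean plus 3 SD, cut at about 4.5% in these data, passing the limit was not always enough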
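Measure – % activation relative to 1 µM S1P (100%), per plate · System – stable CHO line with human S1P3, Gα16, NFAT-BLA reporter · Timing – cells plated overnight, compound 4 h 37 °C, substrate 2 h RT · Technique – fluorescent BLA substrate, ex 405 nm, em 460/535 nm ratio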
5HT1E antag: antagonists of human 5-HT1E serotonin receptor; CHO 5-HT1E Ga15 NFAT-bla reporter, FRET, antagonist; inhibition, % at 6 µM; hit rate 0.99% among 65,000;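 active = inhibition above a set limit, the mean inhibition across every tested compound plus 3 SD, cut at about 29% in these data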;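 also: signal is the 460 over 535 nm emission ratio of beta-lactamase substrate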
S1P1 ag-PAM: activates or potentiates agonism at human S1P1 receptor. P21453. S1P1 CRE-bla cells, forskolin, beta-lactamase FRET, potentiator mode; S1P1 agonist co-added at EC20, 2 nM; 100% = saturating reference agonist, 0% = basal. activation, % at 9.5 µM. hit rate 0.57% among 56,000. AID 449;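 active = activation above a cutoff set at the mean activation of all tested compounds plus 3 SD, cut at about 54% in these data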;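 also: forskolin at 4 µM as EC80 and the EC20 agonist is SEW2871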
Large screens that a line does not name were inactive.

COc1ccc(Cl)cc1NC(=O)c1ccco1	HTR1E agonist 23
C=CCSc1nc2ccccc2n1Cc1nnc(-c2cccs2)o1	HTR1E agonist 18
Cc1ccc(NC(=O)COC(=O)c2ccn(C)n2)cc1	none
COc1cccc(NC(=O)CSc2nc3c(c(-c4ccco4)c2C#N)CCCC3)c1	none
O=C1C2=C(Nc3ccccc3SC2c2ccco2)c2ccccc21 (centres undefined)	5HT1a antag 70
C/C(Cl)=C/Cn1c(N2CCCC2)nc2c1c(=O)n(C)c(=O)n2C	S1P3 agonist 8.7
COc1ccccc1-c1nn2c(-c3ccccc3Cl)nnc2s1	none (no result: S1P1 ag-PAM)
O=S1(=O)C=C(Sc2nc3cc(Cl)ccc3o2)c2ccccc21	5HT1a antag 93.7, 5HT1E antag 80.0, S1P1 ag-PAM 80.1
CCn1c(CCC(=O)Nc2nc3c(s2)CCCC3)nc2cc(S(=O)(=O)N(C)C)ccc21	none
OC(COC1CCCCC1)CN1CCN(c2ccccc2)CC1 (centres undefined)	5HT1a antag 45
CCOC(=O)c1cnc2c(OC)cccc2c1N1CCN(c2ccccc2OC)CC1	HTR1E agonist 9.1
Cc1ccc(Cn2c(Sc3nnc(C)s3)nc3c2c(=O)[nH]c(=O)n3C)cc1	5HT1E antag 41
CCOC(=O)c1[nH]c2ccc(OC)cc2c1NC(=O)CN1CCN(c2ccccn2)CC1	5HT1a ag 28.6 (no result: 5HT1a antag)
Cc1cc(C2C(=O)CC(=O)CC2c2ccccc2)on1 (centres undefined)	HTR1E agonist 12
Cc1csc(NC(=O)CSc2nnc(Cn3c(=O)sc4ccccc43)n2-c2ccccc2)n1	none
COC(=O)c1nnn(CC(=O)Nc2cccc(Cl)c2C)c1C(=O)OC	none (no result: S1P3 agonist, S1P1 ag-PAM)
Cc1cccc(NC(=O)Nc2ccc(C#N)cc2)n1	5HT1a antag 83, 5HT1E antag 32
COc1cc2c(cc1NC(=O)CN1C(=O)NC3(CCc4ccccc43)C1=O)oc1ccccc12 (centres undefined)	5HT1a antag 45
CCOC(=O)CC1=C(C(=O)OCC)C(c2ccc(C)o2)C(C#N)=C(N)O1 (centres undefined)	5HT1a antag 53, 5HT1E antag 35
CC(C)Oc1ccc(/C(O)=C2/C(=O)C(=O)N(CCCN3CCOCC3)C2c2ccncc2)cc1 (centres undefined)	none (no result: S1P1 ag-PAM)
CCOc1cccc(-c2nn3c(-c4ccco4)nnc3s2)c1	none (no result: 5HT1a antag)
CCCCOC(=O)Nc1ccc(S(=O)(=O)Nc2nc(C)cc(C)n2)cc1	HTR1E agonist 12 (no result: 5HT1a antag)
CNC(=O)c1cc2cc(Cl)cc(OC)c2oc1=O	none (no result: S1P1 ag-PAM)
O=C(O)C1CCCN1S(=O)(=O)c1ccc2ccccc2c1 (centres undefined)	none (no result: S1P3 agonist, S1P1 ag-PAM)
c1ccc(N2CCN(Cc3ccnc4ccccc34)CC2)cc1	S1P1 ag-PAM 78
CSC1=NCCN1C(=O)Cc1cccs1	none
COC(=O)c1ccc2c(=O)n(Cc3ccc4c(c3)OCO4)c(SCC(=O)N3CCCC3)nc2c1	5HT1a ag 96 (no result: S1P3 agonist, S1P1 ag-PAM)
CCN1CCN(c2ncc(C(=O)Nc3ccccc3C(=O)OC)c3ccccc23)CC1	HTR1E agonist 17
CCc1nn(C(C)C(=O)N2CCN(Cc3ccccc3)CC2)c(=O)c2cc3occc3n12 (centres undefined)	HTR1E agonist 16
CC1(C)CC2CC(C)(CN2C(=O)C23CCC(C)(C(=O)O2)C3(C)C)C1 (centres undefined)	none (no result: S1P1 ag-PAM)
COc1cccc2c1N1C(=O)c3c(C(=O)O)cccc3C1CC2(C)C (centres undefined)	none
CCN1C(=O)c2cccc3c(NC(=O)c4ccc(S(=O)(=O)N(C)C)cc4)ccc1c23	5HT1a ag 88 (no result: S1P1 ag-PAM)
Cn1nnc(-c2ccc(OCc3ccccc3F)cc2)n1	HTR1E agonist 13 (no result: S1P1 ag-PAM)
COc1ccc(C(=O)N2CCc3cc(OC)c(OC)cc3C2)cc1OC	none
CCOC(=O)CN(C(=O)Cn1nnc(-c2ccc(C)cc2)n1)C(CC)C(=O)NC1CCCC1 (centres undefined)	none
Cc1ccc(C2C=C(c3ccc4c(c3)OCO4)Nc3ncnn32)cc1 (centres undefined)	none
Cc1c(/C=N/n2cnnc2)c2ccccc2n1CCOc1ccc(Cl)cc1	5HT1E antag 33 (no result: S1P3 agonist, S1P1 ag-PAM)
O=C(COC(=O)c1ccco1)NCc1ccco1	none
COc1ccc(OC)c(C2=Nn3c(nnc3-c3ccncc3)SC2)c1	none (no result: S1P3 agonist, S1P1 ag-PAM)
Clc1ccc(Cn2ncc3c(N4CCCCC4)ncnc32)cc1	5HT1E antag 34
COc1ccccc1C(=O)n1nc(-c2ccccc2)nc1NCc1ccco1	5HT1a antag 44
COc1cccc(-c2nnc3n2N=C(C(C)(C)C)CS3)c1	5HT1a antag 76, 5HT1E antag 51 (no result: S1P3 agonist, S1P1 ag-PAM)
Cc1ccc(-c2nnc3n2N=C(c2ccccc2)CS3)cc1	5HT1E antag 45
CCC(C)[C@H](N)c1nnc(SCc2cccc(F)c2)o1 (some centres undefined)	none
COc1cccc(C(c2sc3ncnn3c2O)N2CCN(C(=O)c3ccco3)CC2)c1 (centres undefined)	none
CCCn1nnc(NC(=O)c2cc(Br)cc(Br)c2OC)n1	none (no result: 5HT1a antag)
CC(C)Cn1c(N)c(C(=O)CSc2ccc3c(c2)OCCO3)c(=O)n(C)c1=O	S1P1 ag-PAM 104
CCOC(=O)N1CCC(Nc2c(NCCN3CCN(Cc4ccccc4)CC3)c(=O)c2=O)CC1	none
Cn1c(C(=O)OC(C(=O)NC2CCCCC2)c2ccncc2)cc2sccc21 (centres undefined)	none
COCCn1c(=O)[nH]c2cc(C(=O)NCCCN3CCN(c4ccc(F)cc4)CC3)ccc2c1=O	none (no result: S1P3 agonist, S1P1 ag-PAM)
CS(=O)(=O)N(CC(=O)N1CCCCCC1)c1ccccc1	HTR1E agonist 32
CCOc1cc(-c2nc(-c3ccncc3)no2)cc(OCC)c1OCC	none
CC(C(=O)NCc1ccc2c(c1)OCO2)N1c2cccc3cccc(c23)S1(=O)=O (centres undefined)	none
N#Cc1cnn(-c2ccccc2)c1N	none (no result: S1P3 agonist, S1P1 ag-PAM)
COC(=O)c1ccc(NC(=O)C2CCCN2S(=O)(=O)c2ccc(F)cc2)cc1 (centres undefined)	none
CC(=O)Nc1ccc(CN2CCN(c3cccc(C(F)(F)F)c3)CC2)cc1	HTR1E agonist 23
Cc1occc1-c1nnc(SCC(=O)N2CCN(c3ccccc3F)CC2)n1C	none
Cc1c(C(=O)OCC2CCCO2)[nH]c2c1C(=O)CC(c1ccc(N(C)C)cc1)C2 (centres undefined)	none
Nc1nonc1/C(=N/O)N1CCCC1	5HT1a ag 130
COc1cc(C2C3=C(CC(C)(C)CC3=O)N(C)C(=O)N2C)cc(OC)c1OC (centres undefined)	none (no result: S1P3 agonist, S1P1 ag-PAM)
